Test results from publication PMC3607822 (The Journal of General Physiology, 2013).
Residue numbers refer to the chain shown, from its start.

Assays:
[1] = biological target: T1, human CNGA3 wild-type homomeric channels (Homo sapiens, UniProt Q16281); assay: Inside-out patch clamp, homomeric CNGA3 wild type expressed in X. laevis oocytes; format: biochemical
T1 sequence (Q16281 1-694): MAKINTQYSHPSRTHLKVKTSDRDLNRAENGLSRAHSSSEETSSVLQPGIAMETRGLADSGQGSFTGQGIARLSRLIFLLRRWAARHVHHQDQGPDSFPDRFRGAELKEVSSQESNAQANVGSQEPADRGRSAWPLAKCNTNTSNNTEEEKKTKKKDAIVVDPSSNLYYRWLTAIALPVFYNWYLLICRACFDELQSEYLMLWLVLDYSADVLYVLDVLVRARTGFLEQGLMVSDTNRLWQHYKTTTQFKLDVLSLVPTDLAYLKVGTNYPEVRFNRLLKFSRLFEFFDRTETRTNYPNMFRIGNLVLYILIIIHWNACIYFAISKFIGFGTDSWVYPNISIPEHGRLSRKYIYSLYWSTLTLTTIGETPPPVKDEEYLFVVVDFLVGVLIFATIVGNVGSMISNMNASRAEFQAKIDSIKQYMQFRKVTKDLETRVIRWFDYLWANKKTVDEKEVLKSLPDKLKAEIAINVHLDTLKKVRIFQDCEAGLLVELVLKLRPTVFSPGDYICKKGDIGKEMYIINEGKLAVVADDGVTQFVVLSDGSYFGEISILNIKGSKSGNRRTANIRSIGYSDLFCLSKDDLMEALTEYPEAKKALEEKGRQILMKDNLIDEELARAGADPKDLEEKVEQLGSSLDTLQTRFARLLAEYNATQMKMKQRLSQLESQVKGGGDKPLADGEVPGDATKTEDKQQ

[2] = biological target: T2, A3-N7R-A,RR-QQ+B3 channels (Homo sapiens, UniProt Q16281+Q9NQW8, R101A/R103A/R643Q/R646Q/R72A/R75A/R81A/R82A/R86A); assay: Inside-out patch clamp, A3-N7R-A,RR-QQ+B3; format: biochemical; conditions: 10 µM PIP2 or 1 µM PIP3
T2 sequence (Q16281 1-694 R72A/R75A/R81A/R82A/R86A/R101A/R103A/R643Q/R646Q): T1 sequence (Q16281 1-694) with R72A, R75A, R81A, R82A, R86A, R101A, R103A, R643Q, R646Q
T2 sequence (Q9NQW8 1-809): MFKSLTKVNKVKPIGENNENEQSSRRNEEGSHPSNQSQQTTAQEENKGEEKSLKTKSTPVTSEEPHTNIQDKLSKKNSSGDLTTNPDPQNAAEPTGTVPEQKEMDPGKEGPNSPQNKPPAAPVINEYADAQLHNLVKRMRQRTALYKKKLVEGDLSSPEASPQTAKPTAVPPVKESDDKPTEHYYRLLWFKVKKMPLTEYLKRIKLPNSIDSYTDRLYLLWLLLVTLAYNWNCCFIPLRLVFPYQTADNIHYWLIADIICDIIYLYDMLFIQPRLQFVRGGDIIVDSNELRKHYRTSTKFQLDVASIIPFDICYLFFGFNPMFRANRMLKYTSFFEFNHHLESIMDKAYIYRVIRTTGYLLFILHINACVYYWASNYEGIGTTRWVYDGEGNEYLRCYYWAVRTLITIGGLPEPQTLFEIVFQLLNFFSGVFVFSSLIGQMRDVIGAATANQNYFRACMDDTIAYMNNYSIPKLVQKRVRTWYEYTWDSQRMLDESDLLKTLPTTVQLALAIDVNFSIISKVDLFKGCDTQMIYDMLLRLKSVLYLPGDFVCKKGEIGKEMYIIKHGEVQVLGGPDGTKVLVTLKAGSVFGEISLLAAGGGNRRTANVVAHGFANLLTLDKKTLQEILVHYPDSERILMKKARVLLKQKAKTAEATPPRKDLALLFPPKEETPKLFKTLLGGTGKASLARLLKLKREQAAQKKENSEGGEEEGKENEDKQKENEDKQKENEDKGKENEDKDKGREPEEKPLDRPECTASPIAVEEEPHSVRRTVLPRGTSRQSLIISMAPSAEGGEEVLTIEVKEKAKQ
In short: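 Subunit cRNAs (~20 ng, B in excess over A) injected into stage IV Xenopus oocytes; inside-out patches 2–7 d later, 20–22°C, symmetric 130 mM NaCl, 0.2 mM EDTA, 3 mM Hepes pH 7.2. Heteromer formation checked by 25 µM l-cis-diltiazem with 1 mM cGMP. diC8 phosphoinositides applied intracellularly in phosphatase-inhibitor cocktail. cGMP dose–response at +80 mV, leak-subtracted, Hill fit before/after for K1/2; mean ± SEM.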

CNGA1 homomeric channels = CNGA1 homomeric channels (Bos taurus, UniProt Q00194); assay: Inside-out patch clamp, homomeric CNGA1; format: biochemical, bovine; conditions: PIP3 or PIP2 application
Sequence of CNGA1 homomeric channels (Q00194 whole entry): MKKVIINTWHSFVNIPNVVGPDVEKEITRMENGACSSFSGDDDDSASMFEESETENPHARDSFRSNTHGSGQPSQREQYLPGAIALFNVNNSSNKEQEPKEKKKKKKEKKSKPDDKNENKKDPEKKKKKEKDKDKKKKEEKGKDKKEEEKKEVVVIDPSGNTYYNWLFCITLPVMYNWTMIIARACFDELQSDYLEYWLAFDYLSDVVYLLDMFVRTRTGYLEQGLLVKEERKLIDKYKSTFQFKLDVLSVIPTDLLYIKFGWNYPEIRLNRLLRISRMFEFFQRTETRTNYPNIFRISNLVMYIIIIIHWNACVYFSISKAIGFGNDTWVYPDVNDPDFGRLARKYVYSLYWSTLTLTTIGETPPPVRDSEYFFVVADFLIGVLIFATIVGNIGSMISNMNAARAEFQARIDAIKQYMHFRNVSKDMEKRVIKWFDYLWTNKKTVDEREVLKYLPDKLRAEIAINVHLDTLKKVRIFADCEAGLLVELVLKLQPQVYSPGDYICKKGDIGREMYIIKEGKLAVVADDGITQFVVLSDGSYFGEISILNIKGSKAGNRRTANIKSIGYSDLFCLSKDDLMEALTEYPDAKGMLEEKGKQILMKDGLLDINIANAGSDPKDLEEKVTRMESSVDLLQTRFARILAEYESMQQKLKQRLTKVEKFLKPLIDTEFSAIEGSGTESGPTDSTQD

[3] = biological target: T3, heteromeric CNGA3+CNGB3 channels (Homo sapiens, UniProt Q16281+Q9NQW8); assay: Inside-out patch clamp, heteromeric CNGA3+CNGB3; format: biochemical
T3 sequence (Q16281 1-694): T1 sequence (Q16281 1-694)
T3 sequence (Q9NQW8 1-809): T2 sequence (Q9NQW8 1-809)

[4] = biological target: T4, CNGA3 P99L, A105P (PA-LP) channels (Homo sapiens, UniProt Q16281, A105P/P99L); assay: Inside-out patch clamp, CNGA3 P99L, A105P; format: biochemical; conditions: after PIP3 or PIP2 application
T4 sequence (Q16281 1-694 P99L/A105P): T1 sequence (Q16281 1-694) with P99L, A105P

CNG channels = conditions: ref Fodor et al., 1997; cited from earlier work
[5] = mean, after 1 µM PIP3 or 10 µM PIP2
[6] = representative patch, after PIP3 or PIP2

poly-lysine
Imax cAMP/cGMP after poly-lysine ([1]; poly-lysine applied to control patches (no exogenous PIPn)): 0.10 ± 0.01

C=C1[C@@H](C)[C@H]2[C@H](Cc3ccccc3)NC(=O)[C@]23[C@H](OC(C)=O)/C=C/[C@@](C)(O)C(=O)[C@@H](C)C/C=C/[C@H]3[C@@H]1O [cyto D, cytochalasin D]
effect on cAMP efficacy ([1]; 10 µM cyto D applied to inside-out patches): decrease in cAMP efficacy

phosphatidylinositol (4,5)-biphosphate [PIP2]
effect on maximal cGMP current ([1]; 1 mM cGMP): not significantly altered | K1/2 cAMP after phosphoinositide ([1]; apparent cAMP affinity after PIP3 or PIP2 application): 1.13 ± 0.04 mM | regulation of apparent cGMP affinity [2]: insensitive to regulation | effect on relative cAMP efficacy (CNGA1 homomeric channels): decreased relative cAMP efficacy | effect on currents elicited by 5 µM cGMP ([3]; 1 µM PIP3 or 10 µM PIP2): attenuated the currents | Imax cAMP/cGMP after phosphoinositide ([3]; after PIP2 or PIP3 application): 0.27 ± 0.02 | Hill coefficient h after phosphoinositide [3, 5]: 1.6 | K1/2 cGMP after phosphoinositide [3, 5]: 23.4 ± 1.8 µM | Hill coefficient h after phosphoinositide [3, 6]: 1.6 | K1/2 cGMP after phosphoinositide [3, 6]: 24.5 µM | Imax cGMP compared with initial values ([3]; saturating cGMP, after 1 µM PIP3 or 10 µM PIP2): 85.3 ± 3.7% | Hill coefficient h after phosphoinositide [4]: 1.7 | K1/2 cGMP after phosphoinositide [4]: 8.7 ± 0.4 µM

CCCCNc1ccc(C(=O)OCCN(C)C)cc1 [tetracaine]
greater affinity for closed compared with open channels (CNG channels): ~1,000 fold
